Test results reported in ChEMBL document CHEMBL1138555, “N-acylated and N,N'-diacylated imidazolidine-2-thione derivatives and N,N'-diacylated tetrahydropyrimidine-2(1H)-thione analogues: synthesis and antiproliferative activity” (Eur J Med Chem, 2009).

What was measured:
T47D = experiment: Growth inhibition of human T47D cells after 48 hrs by sulforhodamine B assay; assay type: functional
Summary of the method: (§1)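 NCI in vitro panel screen. Compounds tested at five 10-fold dilutions, 10^-4 to 10^-8 M. Cells in 96-well plates were exposed for the last 48 h of a 72 h incubation. Viability/growth was read by sulforhodamine B protein assay. GI50 is the concentration giving 50% growth inhibition. Values beyond the tested range are reported as greater or less than the maximum or minimum concentration.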

SK-OV-3 = experiment: Growth inhibition of human SKOV3 cells after 48 hrs by sulforhodamine B assay; assay type: functional; details: SK-OV-3, 48 h
Summary of the method: (§2)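 NCI screen panel. Five 10-fold concentrations from 10^-4 to 10^-8 M. Exposure for the last 48 h of a 72 h incubation. Growth estimated by sulforhodamine B protein assay. GI50 is the concentration giving 50% growth inhibition. Where that level was not reached or was exceeded, the value is given as above or below the highest or lowest concentration tested.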

EKVX = experiment: Growth inhibition of human EKVX cells after 48 hrs by sulforhodamine B assay; assay type: functional; summary of the method: as §2
OVCAR-8 = experiment: Growth inhibition of human OVCAR8 cells after 48 hrs by sulforhodamine B assay; assay type: functional; details: OVCAR-8, 48 h; summary of the method: as §2
OVCAR-3 = experiment: Growth inhibition of human OVCAR-3 cells after 48 hrs by sulforhodamine B assay; assay type: functional; details: OVCAR-3, 48 h; summary of the method: as §2
U-251 = experiment: Growth inhibition of human U251 cells after 48 hrs by sulforhodamine B assay; assay type: functional; details: U-251, 48 h; summary of the method: as §1
HOP-92 = experiment: Growth inhibition of human HOP92 cells after 48 hrs by sulforhodamine B assay; assay type: functional; details: HOP-92, 48 h; summary of the method: as §2
UACC-257 = experiment: Growth inhibition of human UACC257 cells after 48 hrs by sulforhodamine B assay; assay type: functional; details: UACC-257, 48 h; summary of the method: as §1
CAKI-1 = experiment: Growth inhibition of human Caki1 cells after 48 hrs by sulforhodamine B assay; assay type: functional; details: CAKI-1, 48 h; summary of the method: as §2
BT-549 = experiment: Growth inhibition of human BT549 cells after 48 hrs by sulforhodamine B assay; assay type: functional; details: BT-549, 48 h; summary of the method: as §2
SF-295 = experiment: Growth inhibition of human SF295 cells after 48 hrs by sulforhodamine B assay; assay type: functional; details: SF-295, 48 h; summary of the method: as §2
A549 = experiment: Growth inhibition of human A549 cells after 48 hrs by sulforhodamine B assay; assay type: functional; details: A549, 48 h; summary of the method: as §2
HOP-62 = experiment: Growth inhibition of human HOP62 cells after 48 hrs by sulforhodamine B assay; assay type: functional; details: HOP-62, 48 h; summary of the method: as §2
MDA-MB-435 = experiment: Growth inhibition of human MDA-MB-435 cells after 48 hrs by sulforhodamine B assay; assay type: functional; details: MDA-MB-435, 48 h; summary of the method: as §2
KM12 = experiment: Growth inhibition of human KM12 cells after 48 hrs by sulforhodamine B assay; assay type: functional; details: KM12, 48 h; summary of the method: as §2
MT4 = experiment: Antiproliferative activity against human MT4 cells assessed as reduction of growth by MTT assay; assay type: functional, cell-based
Summary of the method: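 MT-4 lymphoblastoid T cells (ATCC) in RPMI 1640 with 10% FCS, penicillin/streptomycin, checked for mycoplasma. 1 × 10⁴ mock-infected cells per well with serial dilutions from a 100 mM DMSO stock. Incubated 4 days at 37 °C, viable cells counted by MTT. IC50 versus untreated controls by linear regression. Mean of three separate experiments.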

TK-10 = experiment: Growth inhibition of human TK10 cells after 48 hrs by sulforhodamine B assay; assay type: functional; details: TK-10, 48 h; summary of the method: as §1
786-0 = experiment: Growth inhibition of human 786-0 cells after 48 hrs by sulforhodamine B assay; assay type: functional; details: 786-0, 48 h; summary of the method: as §2
M14 = experiment: Growth inhibition of human M14 cells after 48 hrs by sulforhodamine B assay; assay type: functional; details: M14, 48 h; summary of the method: as §2
RXF 393 = experiment: Growth inhibition of human RXF393 cells after 48 hrs by sulforhodamine B assay; assay type: functional; details: RXF 393, 48 h; summary of the method: as §2
HCT-15 = experiment: Growth inhibition of human HCT15 cells after 48 hrs by sulforhodamine B assay; assay type: functional; details: HCT-15, 48 h; summary of the method: as §2
NCI-H460 = experiment: Growth inhibition of human NCI-H460 cells after 48 hrs by sulforhodamine B assay; assay type: functional; details: NCI-H460, 48 h; summary of the method: as §2
SR = experiment: Growth inhibition of human SR cells after 48 hrs by sulforhodamine B assay; assay type: functional; summary of the method: as §1
SK-MEL-2 = experiment: Growth inhibition of human SK-MEL-2 cells after 48 hrs by sulforhodamine B assay; assay type: functional; details: SK-MEL-2, 48 h; summary of the method: as §2
PC-3 = experiment: Growth inhibition of human PC3 cells after 48 hrs by sulforhodamine B assay; assay type: functional; details: PC-3, 48 h; summary of the method: as §2
IGROV-1 = experiment: Growth inhibition of human IGROV1 cells after 48 hrs by sulforhodamine B assay; assay type: functional; details: IGROV-1, 48 h; summary of the method: as §2
LOX IMVI = experiment: Growth inhibition of human LOXIMVI cells after 48 hrs by sulforhodamine B assay; assay type: functional; summary of the method: as §2
SNB-19 = experiment: Growth inhibition of human SNB19 cells after 48 hrs by sulforhodamine B assay; assay type: functional; details: SNB-19, 48 h; summary of the method: as §1
MDA-MB-231 = experiment: Growth inhibition of human MDA-MB-231 cells after 48 hrs by sulforhodamine B assay; assay type: functional; details: MDA-MB-231, 48 h; summary of the method: as §2
[1] = Growth inhibition of human […] cells after 48 hrs by sulforhodamine B assay; assay type: functional; summary of the method: as §2
NCI-H23 = experiment: Growth inhibition of human NCI-H23 cells after 48 hrs by sulforhodamine B assay; assay type: functional; details: NCI-H23, 48 h; summary of the method: as §2
DU-145 = experiment: Growth inhibition of human DU145 cells after 48 hrs by sulforhodamine B assay; assay type: functional; details: DU-145, 48 h; summary of the method: as §2
HL-60(TB) = experiment: Growth inhibition of human HL-60(TB) cells after 48 hrs by sulforhodamine B assay; assay type: functional; details: HL-60, 48 h
Summary of the method: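 NCI 60-cell-line screen protocol: cells exposed to compound at five 10-fold dilutions from 10^-4 to 10^-8 M for the last 48 h of a 72 h incubation. Sulforhodamine B protein assay estimated viability/growth. GI50 (50% growth inhibition) derived; where not reached or exceeded, reported as greater or less than the highest or lowest concentration tested.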

K562 = experiment: Growth inhibition of human K562 cells after 48 hrs by sulforhodamine B assay; assay type: functional; details: K562, 48 h; summary of the method: as §2
NCI/ADR-RES = experiment: Growth inhibition of human NCI/ADR-RES cells after 48 hrs by sulforhodamine B assay; assay type: functional; summary of the method: as §2
MOLT-4 = experiment: Growth inhibition of human MOLT4 cells after 48 hrs by sulforhodamine B assay; assay type: functional; details: MOLT-4, 48 h; summary of the method: as §2
SK-MEL-5 = experiment: Growth inhibition of human SK-MEL-5 cells after 48 hrs by sulforhodamine B assay; assay type: functional; details: SK-MEL-5, 48 h; summary of the method: as §2
UACC-62 = experiment: Growth inhibition of human UACC62 cells after 48 hrs by sulforhodamine B assay; assay type: functional; details: UACC-62, 48 h; summary of the method: as §1
OVCAR-4 = experiment: Growth inhibition of human OVCAR4 cells after 48 hrs by sulforhodamine B assay; assay type: functional; details: OVCAR-4, 48 h; summary of the method: as §2
COLO 205 = experiment: Growth inhibition of human COLO205 cells after 48 hrs by sulforhodamine B assay; assay type: functional; details: COLO 205, 48 h; summary of the method: as §2
UO-31 = experiment: Growth inhibition of human UO31 cells after 48 hrs by sulforhodamine B assay; assay type: functional; details: UO-31, 48 h; summary of the method: as §1
SK-MEL-28 = experiment: Growth inhibition of human SK-MEL-28 cells after 48 hrs by sulforhodamine B assay; assay type: functional; details: SK-MEL-28, 48 h; summary of the method: as §2
Malme-3M = experiment: Growth inhibition of human MALME-3M cells after 48 hrs by sulforhodamine B assay; assay type: functional; summary of the method: as §2
SN12C = experiment: Growth inhibition of human SN12C cells after 48 hrs by sulforhodamine B assay; assay type: functional; summary of the method: as §1
HCT-116 = experiment: Growth inhibition of human HCT116 cells after 48 hrs by sulforhodamine B assay; assay type: functional; details: HCT-116, 48 h; summary of the method: as §2
ACHN = experiment: Growth inhibition of human ACHN cells after 48 hrs by sulforhodamine B assay; assay type: functional; summary of the method: as §2
SW-620 = experiment: Growth inhibition of human SW620 cells after 48 hrs by sulforhodamine B assay; assay type: functional; details: SW-620, 48 h; summary of the method: as §1
NCI-H322M = experiment: Growth inhibition of human NCI-H322M cells after 48 hrs by sulforhodamine B assay; assay type: functional; summary of the method: as §2
SNB-75 = experiment: Growth inhibition of human SNB75 cells after 48 hrs by sulforhodamine B assay; assay type: functional; details: SNB-75, 48 h; summary of the method: as §1
HT-29 = experiment: Growth inhibition of human HT-29 cells after 48 hrs by sulforhodamine B assay; assay type: functional; details: HT-29, 48 h; summary of the method: as §2
SF-268 = experiment: Growth inhibition of human SF268 cells after 48 hrs by sulforhodamine B assay; assay type: functional; details: SF-268, 48 h; summary of the method: as §2

COC(=O)/C(C#N)=C/N1CCN(C(=O)c2ccco2)C1=S
GI50 (T47D): 4.6 µM
GI50 (SK-OV-3): 28.2 µM
GI50 (EKVX): 10.2 µM
GI50 (OVCAR-8): 15.5 µM
GI50 (OVCAR-3): 4.9 µM
GI50 (U-251): 6.8 µM
GI50 (HOP-92): 14 µM
GI50 (UACC-257): 5.9 µM
GI50 (CAKI-1): 3.4 µM
GI50 (BT-549): 4.2 µM
GI50 (SF-295): 26 µM
GI50 (A549): 14.6 µM
GI50 (HOP-62): 22.3 µM
GI50 (MDA-MB-435): 6.8 µM
GI50 (KM12): 3.3 µM
IC50 (MT4): 5 µM
GI50 (TK-10): 3.6 µM
GI50 (786-0): 6.3 µM
GI50 (M14): 6.4 µM
GI50 (RXF 393): 3.1 µM
GI50 (HCT-15): 3 µM
GI50 (NCI-H460): 2.5 µM
GI50 (SR): 2.1 µM
GI50 (SK-MEL-2): 2.9 µM
GI50 (PC-3): 6.8 µM
GI50 (IGROV-1): 6.2 µM
GI50 (LOX IMVI): 2.4 µM
GI50 (SNB-19): 54.9 µM
GI50 (MDA-MB-231): 4.2 µM
GI50 [1]: 3.3 µM
GI50 (NCI-H23): 13.2 µM
GI50 (DU-145): 3.5 µM
GI50 (HL-60(TB)): 6.9 µM
GI50 (K562): 3.7 µM
GI50 (NCI/ADR-RES): 24 µM
GI50 (MOLT-4): 7.4 µM
GI50 (SK-MEL-5): 14.8 µM
GI50 (UACC-62): 10.8 µM
GI50 (OVCAR-4): 23.3 µM
GI50 (COLO 205): 31.7 µM
GI50 (UO-31): 5.2 µM
GI50 (SK-MEL-28): 13 µM
GI50 (Malme-3M): 32.7 µM
GI50 (SN12C): 3.7 µM
GI50 (HCT-116): 4 µM
GI50 (ACHN): 4.8 µM
GI50 (SW-620): 5.2 µM
GI50 (NCI-H322M): 14 µM
GI50 (SNB-75): 15.5 µM
GI50 (HT-29): 12.2 µM
GI50 (SF-268): 4.8 µM
